Source: ChEMBL document CHEMBL1240396, “In vitro sensitivities of Plasmodium falciparum to different antimalarial drugs in Uganda” (Antimicrob Agents Chemother, 2010)

Each compound was assayed on Plasmodium falciparum (assay: Antimicrobial activity against Plasmodium falciparum by ELISA).
Assay type: functional, organism-based
In short: (§1)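 Fresh patient isolates, taken before therapy, washed in RPMI 1640, diluted with group O erythrocytes to 0.05% parasitemia, ~2% PCV with 0.5% Albumax II. Added to dried predosed wells with seven duplicate 2-fold dilutions (CQ 15.7–1,002 nM; MDAQ 6.25–400 nM; QN 15.4–985 nM; DHA 0.13–8.5 nM; LM 0.2–12.5 nM; PQ 1.6–100 nM). Incubated 72 h, 37°C, 5% CO2, then freeze-thawed. HRP-2 ELISA (A450) compared against drug-free wells. IC50 from nonlinear regression.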

Row | Compound | IC50
1 | C=C[C@H]1CN2CC[C@H]1C[C@H]2[C@H](O)c1ccnc2ccc(OC)cc12 [QUININE] | 94.4 nM
2 | Clc1ccc2c(N3CCN(CCCN4CCN(c5ccnc6cc(Cl)ccc56)CC4)CC3)ccnc2c1 [PIPERAQUINE] | 6.1 nM
3 | CCCCN(CCCC)CC(O)c1cc(Cl)cc2c1-c1ccc(Cl)cc1/C2=C/c1ccc(Cl)cc1 (stereo not drawn) [LUMEFANTRINE] | 0.51 nM
4 | C[C@H]1[C@@H](O)O[C@@H]2O[C@@]3(C)CC[C@H]4[C@H](C)CC[C@@H]1[C@@]24OO3 [ARTENIMOL] | 0.55 nM
5 | CCNCc1cc(Nc2ccnc3cc(Cl)ccc23)ccc1O [DESETHYL AMODIAQUINE] | 66.4 nM

These compounds were tested on Plasmodium falciparum (assay: Antimicrobial activity against chloroquine-sensitive Plasmodium falciparum D6 by ELISA).
Assay type: functional, organism-based
In short: (§2)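 Reference laboratory lines run as controls. Drug-predosed wells held seven duplicate 2-fold dilutions (CQ 15.7–1,002 nM; MDAQ 6.25–400 nM; QN 15.4–985 nM; DHA 0.13–8.5 nM; LM 0.2–12.5 nM; PQ 1.6–100 nM). Incubated 72 h, 37°C, 5% CO2, freeze-thawed, and HRP-2 measured by ELISA at A450 against drug-free wells. IC50 by nonlinear regression.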

Row | Compound | IC50
6 | C=C[C@H]1CN2CC[C@H]1C[C@H]2[C@H](O)c1ccnc2ccc(OC)cc12 [QUININE] | 107 nM
7 | Clc1ccc2c(N3CCN(CCCN4CCN(c5ccnc6cc(Cl)ccc56)CC4)CC3)ccnc2c1 [PIPERAQUINE] | 6.26 nM
8 | CCCCN(CCCC)CC(O)c1cc(Cl)cc2c1-c1ccc(Cl)cc1/C2=C/c1ccc(Cl)cc1 (stereo not drawn) [LUMEFANTRINE] | 1.82 nM
9 | C[C@H]1[C@@H](O)O[C@@H]2O[C@@]3(C)CC[C@H]4[C@H](C)CC[C@@H]1[C@@]24OO3 [ARTENIMOL] | 0.79 nM
10 | CCNCc1cc(Nc2ccnc3cc(Cl)ccc23)ccc1O [DESETHYL AMODIAQUINE] | 30.9 nM

What follows are compounds tested on Plasmodium falciparum (assay: Antimicrobial activity against chloroquine-resistant Plasmodium falciparum K1 by ELISA).
Assay type: functional, organism-based
In short: as §2

Row | Compound | IC50
11 | C=C[C@H]1CN2CC[C@H]1C[C@H]2[C@H](O)c1ccnc2ccc(OC)cc12 [QUININE] | 276 nM
12 | Clc1ccc2c(N3CCN(CCCN4CCN(c5ccnc6cc(Cl)ccc56)CC4)CC3)ccnc2c1 [PIPERAQUINE] | 12.5 nM
13 | CCCCN(CCCC)CC(O)c1cc(Cl)cc2c1-c1ccc(Cl)cc1/C2=C/c1ccc(Cl)cc1 (stereo not drawn) [LUMEFANTRINE] | 0.31 nM
14 | C[C@H]1[C@@H](O)O[C@@H]2O[C@@]3(C)CC[C@H]4[C@H](C)CC[C@@H]1[C@@]24OO3 [ARTENIMOL] | 0.49 nM
15 | CCNCc1cc(Nc2ccnc3cc(Cl)ccc23)ccc1O [DESETHYL AMODIAQUINE] | 262 nM

The compounds below were run on Plasmodium falciparum (assay: Antimicrobial activity against Plasmodium falciparum harboring mdr1 N86Y/D1246Y/Y184F mutant gene by ELISA).
Assay type: functional, organism-based
In short: as §1

Row | Compound | IC50
16 | C=C[C@H]1CN2CC[C@H]1C[C@H]2[C@H](O)c1ccnc2ccc(OC)cc12 [QUININE] | 15.4 nM
17 | Clc1ccc2c(N3CCN(CCCN4CCN(c5ccnc6cc(Cl)ccc56)CC4)CC3)ccnc2c1 [PIPERAQUINE] | 1.6 nM
18 | CCCCN(CCCC)CC(O)c1cc(Cl)cc2c1-c1ccc(Cl)cc1/C2=C/c1ccc(Cl)cc1 (stereo not drawn) [LUMEFANTRINE] | 0.19 nM
19 | CCNCc1cc(Nc2ccnc3cc(Cl)ccc23)ccc1O [DESETHYL AMODIAQUINE] | 6.3 nM

What follows are compounds tested on Plasmodium falciparum (assay: Antimicrobial activity against chloroquine-resistant Plasmodium falciparum W2 by ELISA).

Row | Compound | IC50
20 | C=C[C@H]1CN2CC[C@H]1C[C@H]2[C@H](O)c1ccnc2ccc(OC)cc12 [QUININE] | 491 nM
21 | CCCCN(CCCC)CC(O)c1cc(Cl)cc2c1-c1ccc(Cl)cc1/C2=C/c1ccc(Cl)cc1 (stereo not drawn) [LUMEFANTRINE] | 0.45 nM
22 | C[C@H]1[C@@H](O)O[C@@H]2O[C@@]3(C)CC[C@H]4[C@H](C)CC[C@@H]1[C@@]24OO3 [ARTENIMOL] | 0.41 nM
23 | CCNCc1cc(Nc2ccnc3cc(Cl)ccc23)ccc1O [DESETHYL AMODIAQUINE] | 268 nM

What follows are compounds tested on Plasmodium falciparum (assay: Antimicrobial activity against chloroquine-sensitive Plasmodium falciparum HB3 by ELISA).

Row | Compound | IC50
24 | C=C[C@H]1CN2CC[C@H]1C[C@H]2[C@H](O)c1ccnc2ccc(OC)cc12 [QUININE] | 236 nM
25 | Clc1ccc2c(N3CCN(CCCN4CCN(c5ccnc6cc(Cl)ccc56)CC4)CC3)ccnc2c1 [PIPERAQUINE] | 10.5 nM
26 | CCCCN(CCCC)CC(O)c1cc(Cl)cc2c1-c1ccc(Cl)cc1/C2=C/c1ccc(Cl)cc1 (stereo not drawn) [LUMEFANTRINE] | 1.41 nM
27 | C[C@H]1[C@@H](O)O[C@@H]2O[C@@]3(C)CC[C@H]4[C@H](C)CC[C@@H]1[C@@]24OO3 [ARTENIMOL] | 0.71 nM
28 | CCNCc1cc(Nc2ccnc3cc(Cl)ccc23)ccc1O [DESETHYL AMODIAQUINE] | 29.8 nM
